Laboratory results published in ChEMBL document CHEMBL3596093, “Synthesis and antimicrobial evaluation of 5-aryl-1,2,4-triazole-3-thione derivatives containing a rhodanine moiety” (2015).
Values after ≈ are worked out from the molar mass of the structure shown.

Tests used:
Staphylococcus aureus [1] = assay: Antibacterial activity against Staphylococcus aureus RN4220 after 24 hrs by two-fold serial dilution method; format: functional; details: RN4220, 24 h
In short: (§1)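 Broth microdilution MIC. Bacteria grown to mid-log phase in Mueller-Hinton broth, diluted 1000-fold, about 10^5 CFU/mL. Compounds from DMSO stocks, two-fold serial dilution from a final 64 µg/mL. Incubation at 37 °C for 24 h. Growth read as absorbance at 630 nm on a microplate reader. Run in triplicate.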

Staphylococcus aureus [2] = assay: Antibacterial activity against Staphylococcus aureus KCTC 209 after 24 hrs by two-fold serial dilution method; format: functional; details: KCTC 209, 24 h
In short: (§2)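 Strains grown to mid-log phase in Mueller-Hinton broth, then diluted 1000-fold in the same broth to about 10^5 CFU/mL. Compounds were made up as DMSO stocks and two-fold serially diluted from a final top concentration of 64 µg/mL. Incubation was 37 °C for 24 h. Growth was read as absorbance at 630 nm on a microplate reader. MIC assays were run in triplicate.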

Staphylococcus aureus [3] = assay: Antibacterial activity against Staphylococcus aureus KCTC 503 after 24 hrs by two-fold serial dilution method; format: functional; details: KCTC 503, 24 h; in short: as §2
Streptococcus mutans = assay: Antibacterial activity against Streptococcus mutans 3065 after 24 hrs by two-fold serial dilution method; format: functional; details: Streptococcus mutans, 3065, 24 h; in short: as §2
Escherichia coli [4] = assay: Antibacterial activity against Escherichia coli KCTC 1924 after 24 hrs by two-fold serial dilution method; format: functional; details: KCTC 1924, 24 h; in short: as §2
Escherichia coli [5] = assay: Antibacterial activity against Escherichia coli CCARM 1356 after 24 hrs by two-fold serial dilution method; format: functional; details: CCARM 1356, 24 h; in short: as §2
Pseudomonas aeruginosa [6] = assay: Antibacterial activity against Pseudomonas aeruginosa 2742 after 24 hrs by two-fold serial dilution method; format: functional; details: Pseudomonas aeruginosa, 2742, 24 h; in short: as §2
Pseudomonas aeruginosa [7] = assay: Antibacterial activity against Pseudomonas aeruginosa 2004 after 24 hrs by two-fold serial dilution method; format: functional; details: Pseudomonas aeruginosa, 2004, 24 h; in short: as §2
Salmonella typhimurium = assay: Antibacterial activity against Salmonella typhimurium 2421 after 24 hrs by two-fold serial dilution method; format: functional, Salmonella enterica subsp. enterica serovar Typhimurium; details: Salmonella enterica, 2421, 24 h; in short: as §2
Candida albicans = assay: Antifungal activity against Candida albicans 7535 after 24 hrs by two-fold serial dilution method; format: functional; details: Candida albicans, 7535, 24 h
Staphylococcus aureus [8] = assay: Antibacterial activity against methicillin-resistant Staphylococcus aureus CCARM 3167 after 24 hrs by two-fold serial dilution method; format: functional; details: CCARM 3167, 24 h; in short: as §1
Staphylococcus aureus [9] = assay: Antibacterial activity against methicillin-resistant Staphylococcus aureus CCARM 3506 after 24 hrs by two-fold serial dilution method; format: functional; details: CCARM 3506, 24 h; in short: as §1
Staphylococcus aureus [10] = assay: Antibacterial activity against quinolone-resistant Staphylococcus aureus CCARM 3505 after 24 hrs by two-fold serial dilution method; format: functional; details: CCARM 3505, 24 h; in short: as §1
Staphylococcus aureus [11] = assay: Antibacterial activity against quinolone-resistant Staphylococcus aureus CCARM 3519 after 24 hrs by two-fold serial dilution method; format: functional; details: CCARM 3519, 24 h; in short: as §1
Staphylococcus aureus [12] = assay: Bactericidal activity against Staphylococcus aureus RN4220 after 24 hrs by agar plate method; format: functional; details: RN4220, 24 h
In short: (§3)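 Samples of 5 µL from MIC wells with no visible growth were plated onto fresh Mueller-Hinton agar and incubated a further 24 h at 37 °C. MBC is the lowest concentration giving no visible colony growth on the agar. Assays were run in triplicate.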

Staphylococcus aureus [13] = assay: Bactericidal activity against Staphylococcus aureus KCTC 503 after 24 hrs by agar plate method; format: functional; details: KCTC 503, 24 h
In short: (§4)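 5 µL from each well without visible growth plated on fresh Mueller-Hinton agar, then 37 °C for a further 24 h. MBC is the lowest concentration giving no visible colonies. Run in triplicate.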

Escherichia coli [14] = assay: Bactericidal activity against Escherichia coli KCTC 1924 after 24 hrs by agar plate method; format: functional; details: KCTC 1924, 24 h; in short: as §3
Staphylococcus aureus [15] = assay: Bactericidal activity against methicillin-resistant Staphylococcus aureus CCARM 3167 after 24 hrs by agar plate method; format: functional; details: CCARM 3167, 24 h; in short: as §4
Staphylococcus aureus [16] = assay: Bactericidal activity against methicillin-resistant Staphylococcus aureus CCARM 3506 after 24 hrs by agar plate method; format: functional; details: CCARM 3506, 24 h; in short: as §4
Staphylococcus aureus [17] = assay: Bactericidal activity against quinolone-resistant Staphylococcus aureus CCARM 3505 after 24 hrs by agar plate method; format: functional; details: CCARM 3505, 24 h; in short: as §4
Staphylococcus aureus [18] = assay: Bactericidal activity against quinolone-resistant Staphylococcus aureus CCARM 3519 after 24 hrs by agar plate method; format: functional; details: CCARM 3519, 24 h; in short: as §4

| Compound | MIC (Staphylococcus aureus [1]) | MIC (Staphylococcus aureus [2]) | MIC (Staphylococcus aureus [3]) | MIC (Streptococcus mutans) | MIC (Escherichia coli [4]) | MIC (Escherichia coli [5]) | MIC (Pseudomonas aeruginosa [6]) | MIC (Pseudomonas aeruginosa [7]) | MIC (Salmonella typhimurium) | MIC (Candida albicans) | MIC (Staphylococcus aureus [8]) | MIC (Staphylococcus aureus [9]) | MIC (Staphylococcus aureus [10]) | MIC (Staphylococcus aureus [11]) | further results |
| --- | --- | --- | --- | --- | --- | --- | --- | --- | --- | --- | --- | --- | --- | --- | --- |
| O=C(O)CN1C(=O)/C(=C/c2ccc(/C=N/n3c(-c4ccc(Cl)cc4)n[nH]c3=S)cc2)SC1=S | > 64 µg/mL | > 64 µg/mL | > 64 µg/mL | > 64 µg/mL | > 128 µg/mL | > 128 µg/mL | > 128 µg/mL | > 128 µg/mL | > 128 µg/mL | > 64 µg/mL | > 64 µg/mL | > 64 µg/mL | > 64 µg/mL | > 64 µg/mL | – |
| O=C(O)CN1C(=O)/C(=C/c2ccc(/C=N/n3c(-c4ccc(Br)cc4)n[nH]c3=S)cc2)SC1=S | > 64 µg/mL | > 64 µg/mL | > 64 µg/mL | > 64 µg/mL | > 128 µg/mL | > 128 µg/mL | > 128 µg/mL | > 128 µg/mL | > 128 µg/mL | > 64 µg/mL | > 64 µg/mL | > 64 µg/mL | > 64 µg/mL | > 64 µg/mL | – |
| Cc1cccc(-c2n[nH]c(=S)n2/N=C/c2ccc(/C=C3\SC(=S)NC3=O)cc2)c1 | 32 µg/mL (≈ 73.1 µM) | > 64 µg/mL | 32 µg/mL (≈ 73.1 µM) | > 64 µg/mL | 32 µg/mL (≈ 73.1 µM) | > 128 µg/mL | > 128 µg/mL | > 128 µg/mL | > 128 µg/mL | > 64 µg/mL | 64 µg/mL (≈ 146 µM) | 32 µg/mL (≈ 73.1 µM) | 32 µg/mL (≈ 73.1 µM) | 32 µg/mL (≈ 73.1 µM) | MBC (Staphylococcus aureus [12]): > 256 µg/mL; MBC (Staphylococcus aureus [13]): > 256 µg/mL; MBC (Escherichia coli [14]): 256 µg/mL (≈ 585 µM); MBC (Staphylococcus aureus [15]): > 256 µg/mL; MBC (Staphylococcus aureus [16]): > 256 µg/mL; MBC (Staphylococcus aureus [17]): > 256 µg/mL; MBC (Staphylococcus aureus [18]): > 256 µg/mL |
| Cc1ccc(-c2n[nH]c(=S)n2/N=C/c2ccc(/C=C3\SC(=S)NC3=O)cc2)cc1 | > 64 µg/mL | > 64 µg/mL | > 64 µg/mL | > 64 µg/mL | > 128 µg/mL | > 128 µg/mL | > 128 µg/mL | > 128 µg/mL | > 128 µg/mL | > 64 µg/mL | > 64 µg/mL | > 64 µg/mL | > 64 µg/mL | > 64 µg/mL | – |
| O=C1NC(=S)S/C1=C\c1ccc(/C=N/n2c(-c3cccc(Cl)c3)n[nH]c2=S)cc1 | > 64 µg/mL | > 64 µg/mL | > 64 µg/mL | > 64 µg/mL | > 128 µg/mL | > 128 µg/mL | > 128 µg/mL | > 128 µg/mL | > 128 µg/mL | > 64 µg/mL | > 64 µg/mL | > 64 µg/mL | > 64 µg/mL | > 64 µg/mL | – |
| O=C1NC(=S)S/C1=C\c1ccc(/C=N/n2c(-c3ccc(Cl)cc3)n[nH]c2=S)cc1 | > 64 µg/mL | > 64 µg/mL | > 64 µg/mL | > 64 µg/mL | > 128 µg/mL | > 128 µg/mL | > 128 µg/mL | > 128 µg/mL | > 128 µg/mL | > 64 µg/mL | > 64 µg/mL | > 64 µg/mL | > 64 µg/mL | > 64 µg/mL | – |
| O=C1NC(=S)S/C1=C\c1ccc(/C=N/n2c(-c3ccc(Br)cc3)n[nH]c2=S)cc1 | > 64 µg/mL | > 64 µg/mL | > 64 µg/mL | > 64 µg/mL | 64 µg/mL (≈ 127 µM) | > 128 µg/mL | > 128 µg/mL | > 128 µg/mL | > 128 µg/mL | > 64 µg/mL | > 64 µg/mL | > 64 µg/mL | > 64 µg/mL | > 64 µg/mL | MBC (Escherichia coli [14]): > 256 µg/mL |
| O=C1NC(=S)S/C1=C\c1ccc(/C=N/n2c(-c3ccc(F)cc3)n[nH]c2=S)cc1 | > 64 µg/mL | > 64 µg/mL | > 64 µg/mL | > 64 µg/mL | > 128 µg/mL | > 128 µg/mL | > 128 µg/mL | > 128 µg/mL | > 128 µg/mL | > 64 µg/mL | > 64 µg/mL | > 64 µg/mL | > 64 µg/mL | > 64 µg/mL | – |
